Read-outs that look alike come from different tables or passages of the source.
How the values were obtained:
[1] = molecular target: AGP A variant (S-disopyramide binding site) (Homo sapiens, UniProt P19652); conditions: among the drugs tested
Summary of the method: (§1)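 Human AGP was incubated with radiolabelled S-warfarin or [3H]S-disopyramide, with a series of unlabelled marker levels and test compound at 9.62, 19.2 and 48.1 μM, for 15 min at 37 °C. Ultrafiltration ran at 2000×g for 5 min at 37 °C, with a 30,000 MW cut-off for disopyramide. Mixture and filtrate radioactivity were counted by scintillation. Ki came from a non-linear least-squares competitive inhibition model with a constant non-specific binding term.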

AGP F1/S variants = AGP F1/S variants (Homo sapiens, UniProt P02763); experiment: Effect of other drugs on binding of tamsulosin to human AGP
Summary of the method: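 Commercial human AGP was mixed with unlabelled tamsulosin (40–500 μM solutions added), [3H]tamsulosin, and test compound at 9.62, 19.2 and 48.1 μM, then incubated for 15 min at 37 °C. Ultrafiltration used a 5000 MW cut-off at 2000×g for 5 min at 37 °C. Mixture and filtrate were counted by liquid scintillation. Ki was fitted by non-linear least squares to a competitive inhibition model with non-specific binding held constant.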

AGP A variant = AGP A variant (Homo sapiens, UniProt P19652); experiment: Screening: S-disopyramide binding with drug at 100-fold concentration; conditions: drug at 100-fold concentration of marker
Summary of the method: (§2)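 Radiolabelled S-disopyramide or S-warfarin binding to human AGP was measured with and without test compound at 100-fold the marker concentration. Incubation was 15 min at 37 °C, followed by ultrafiltration at 2000×g and scintillation counting. Marker binding remaining at 100-fold inhibitor was taken as non-specific. Compounds cutting specific binding by more than 70% went forward to quantitative analysis.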

AGP F1/S variant mixture = AGP F1/S variant mixture (Homo sapiens, UniProt P02763); experiment: Screening: S-warfarin binding with drug at 100-fold concentration; conditions: drug at 100-fold concentration of marker
Summary of the method: as §2

[2] = molecular target: AGP F1/S variant mixture (S-warfarin binding site) (Homo sapiens, UniProt P02763); experiment: Competitive inhibition of S-warfarin binding to human AGP by ultrafiltration; conditions: among the drugs tested
Summary of the method: as §1

human AGP variants = conditions: cited from earlier work; for Binding to AGP: used as positive controls

CCN(CC)CCCN(c1ccccc1)C1Cc2ccccc2C1 [Aprindine]
Binding affinity for the AGP A variant (S-disopyramide binding site) [1]: relatively high
Effect on binding of tamsulosin (AGP F1/S variants): significantly decreased

COc1ccccc1OCCNCC(O)COc1cccc2[nH]c3ccccc3c12 (centres unmarked) [Carvedilol]
Effect on binding of tamsulosin (AGP F1/S variants): significantly decreased

CC[C@H]1OC(=O)[C@H](C)[C@@H](O[C@H]2C[C@@](C)(OC)[C@@H](O)[C@H](C)O2)[C@H](C)[C@@H](O[C@@H]2O[C@H](C)C[C@H](N(C)C)[C@H]2O)[C@](C)(O)C[C@@H](C)C(=O)[C@H](C)[C@@H](O)[C@]1(C)O [Erythromycin]
Inhibition of binding of S-disopyramide (AGP A variant): markedly inhibited
Inhibition of binding of warfarin (AGP F1/S variant mixture): markedly inhibited
Effect on binding of tamsulosin (AGP F1/S variants): significantly decreased

COc1ccc(Cl)cc1C(=O)NCCc1ccc(S(=O)(=O)NC(=O)NC2CCCCC2)cc1 [Glibenclamide]
Inhibition of binding of S-disopyramide (AGP A variant): specifically inhibited

CN(C)C(=O)C(CCN1CCC(O)(c2ccc(Cl)cc2)CC1)(c1ccccc1)c1ccccc1 [Loperamide]
Inhibition of binding of S-disopyramide (AGP A variant): specifically inhibited

Clc1ccc(COC(Cn2ccnc2)c2ccc(Cl)cc2Cl)c(Cl)c1 (centres unmarked) [Miconazole]
Inhibition of binding of S-disopyramide (AGP A variant): markedly inhibited
Inhibition of binding of warfarin (AGP F1/S variant mixture): markedly inhibited

COC(=O)C1=C(C)NC(C)=C(C(=O)OCCN(C)Cc2ccccc2)C1c1cccc([N+](=O)[O-])c1 (centres unmarked) [Nicardipine]
Binding affinity for the AGP F1/S variant mixture (S-warfarin binding site) [2]: relatively high
Inhibition of binding of S-disopyramide (AGP A variant): markedly inhibited
Inhibition of binding of warfarin (AGP F1/S variant mixture): markedly inhibited

C=C[C@H]1C[N@@]2CC[C@H]1C[C@H]2[C@H](O)c1ccnc2ccc(OC)cc12 [Quinine]
Binding affinity for the AGP A variant (S-disopyramide binding site) [1]: relatively high
Inhibition of binding of S-disopyramide (AGP A variant): markedly inhibited
Inhibition of binding of warfarin (AGP F1/S variant mixture): markedly inhibited

CCC(C)(C)C(=O)O[C@H]1C[C@@H](C)C=C2C=C[C@H](C)[C@H](CC[C@@H]3C[C@@H](O)CC(=O)O3)[C@H]21 [Simvastatin]
Binding affinity for the AGP F1/S variant mixture (S-warfarin binding site) [2]: relatively high
Inhibition of binding of S-disopyramide (AGP A variant): markedly inhibited
Inhibition of binding of warfarin (AGP F1/S variant mixture): markedly inhibited

CSc1ccc2c(c1)N(CCC1CCCCN1C)c1ccccc1S2 (centres unmarked) [Thioridazine]
Binding affinity for the AGP A variant (S-disopyramide binding site) [1]: relatively high
Binding affinity for the AGP F1/S variant mixture (S-warfarin binding site) [2]: relatively high
Inhibition of binding of S-disopyramide (AGP A variant): markedly inhibited
Inhibition of binding of warfarin (AGP F1/S variant mixture): markedly inhibited
Effect on binding of tamsulosin (AGP F1/S variants): significantly decreased
Binding to AGP (human AGP variants): bind strongly to AGP

CN(C)CCC=C1c2ccccc2CCc2ccccc21 [amitriptyline]
Inhibition of binding of S-disopyramide (AGP A variant): specifically inhibited
Binding to AGP (human AGP variants): bind strongly to AGP

CN(C)CCCN1c2ccccc2Sc2ccc(Cl)cc21 [chlorpromazine]
AGP variant to which the drug binds (human AGP variants; separate AGP variants): to both variants

COc1ccc([C@@H]2Sc3ccccc3N(CCN(C)C)C(=O)[C@@H]2OC(C)=O)cc1 [diltiazem]
Inhibition of binding of S-disopyramide (AGP A variant): specifically inhibited

CC(C)N(CCC(C(N)=O)(c1ccccc1)c1ccccn1)C(C)C (centres unmarked) [disopyramide]
AGP variant to which the drug binds (human AGP variants; separate AGP variants): bind specifically to the A variant

CN(C)CCCN1c2ccccc2CCc2ccccc21 [imipramine]
AGP variant to which the drug binds (human AGP variants; separate AGP variants): bind specifically to the A variant
Binding to AGP (human AGP variants): bind strongly to AGP

CC(C)NCC(O)COc1cccc2ccccc12 (centres unmarked) [propranolol]
Inhibition of binding of S-disopyramide (AGP A variant): markedly inhibited
Inhibition of binding of warfarin (AGP F1/S variant mixture): markedly inhibited

CC/C(=C(\c1ccccc1)c1ccc(OCCN(C)C)cc1)c1ccccc1 [tamoxifen]
Inhibition of binding of S-disopyramide (AGP A variant): specifically inhibited
Binding to AGP (human AGP variants): bind strongly to AGP

CCOc1ccccc1OCCN[C@H](C)Cc1ccc(OC)c(S(N)(=O)=O)c1 [tamsulosin]
Binding affinity for the AGP F1/S variant mixture (S-warfarin binding site) [2]: relatively high
Inhibition of binding of warfarin (AGP F1/S variant mixture): specifically inhibited
AGP variant to which the drug binds (human AGP variants): binds specifically to the F1/S variants

CC(=O)CC(c1ccccc1)c1c(O)c2ccccc2oc1=O (centres unmarked) [warfarin]
Effect on binding of tamsulosin (AGP F1/S variants): significantly decreased
AGP variant to which the drug binds (human AGP variants; separate AGP variants): to an F1/S variant mixture
